EC50 data for ten compounds are collected here from ChEMBL document CHEMBL1145449, “Isolation, structures, and structure - cytotoxic activity relationships of withanolides and physalins from Physalis angulata” (J Nat Prod, 2007).

In brackets after ≈: the same amount, converted by molar mass.

What all share (assay type): functional, cell-based
The subject of experiment [1] is A-431. In words: Antitumor activity against human A431 cells. The method in brief: (§1)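 SRB growth assay. Stock cultures grown in T-25 flasks in RPMI-1640 with […], 0.25% sodium bicarbonate, 10% FBS and 100 µg/mL kanamycin. Freshly trypsinized cells seeded at 1500-7500 per well, compounds added from DMSO-diluted stock, 3 days culture. Attached cells fixed with cold 50% TCA, stained with 0.4% SRB, bound dye solubilized, absorbance read at 562 nm. EC50 = concentration reducing growth 50%, mean of at least three independent determinations.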

The subject of experiment [2] is 1A9. Kind of experiment: Antitumor activity against human 1A9 cells. The method in brief:
as §1

The test system of experiment [3] is LNCaP. Kind of experiment: Antitumor activity against human LNCAP cells. The method in brief: as §1
For experiment [4], the system named is HCT-116. Kind of experiment: Antitumor activity against human HCT116 cells. The method in brief: as §1
Experiment [5] relates to DU-145. In words: Antitumor activity against human DU145 cells. The method in brief: as §1
For experiment [6], the system named is A549. Kind of experiment: Antitumor activity against human A549 cells. The method in brief:
as §1

Experiment [7] deals with PC-3. Kind of experiment: Antitumor activity against human PC3 cells. The method in brief:
as §1

Experiment [8] can be described thus: Antitumor activity against human KB-VIN cells. Particulars: KBVIN. The method in brief:
as §1

Experiment [9] deals with KB. In words: Antitumor activity against human KB cells. The method in brief: as §1
The subject of experiment [10] is ZR-75-1. In words: Antitumor activity against human ZR751 cells. The method in brief:
as §1

The test system of experiment [11] is HCT-8. Kind of experiment: Antitumor activity against human HCT8 cells. The method in brief:
as §1

Compound `C[C@@]12C[C@H]3OC(=O)[C@@H]1CO[C@@]14O[C@]5(C2C1=O)[C@@](O)(CC[C@H]1[C@H]4C[C@@H]2O[C@@]24CC=CC(=O)[C@]14C)C(=O)O[C@@]35C` [PHYSALIN J] had an EC50 in experiment [1] of 17 µg/mL (≈ 32.3 µM).
For `CC1=C(C)C(=O)OC([C@](C)(O)[C@]2(O)[C@@H](O)C[C@@]3(O)[C@@H]4C[C@@H](O)[C@@]5(O)[C@@H](O)C=CC(=O)[C@]5(C)[C@H]4CC[C@]23C)C1` (stereo partly specified) [WITHANGULATIN G], the EC50 in experiment [2] was found to be 18.8 µg/mL (≈ 35 µM); in experiment [3], 13.4 µg/mL (≈ 25 µM).
With `CO[C@@H]1CC(=O)[C@@]2(C)[C@@H](CC[C@@H]3[C@@H]2CC[C@@]2(O)C(=O)O[C@@]4(C)[C@H]5C[C@@]6(C)C7C(=O)[C@@]3(OC[C@H]6C(=O)O5)O[C@]724)C1` [PHYSALIN W], the EC50 in [2] is 9.2 µg/mL (≈ 16.9 µM).
As for `CC1=C(C)C(=O)OC([C@](C)(O)[C@]2(O)C[C@H](O)[C@@]3(O)[C@@H]4C[C@H]5O[C@]56[C@@H](O)C=CC(=O)[C@]6(C)[C@H]4CC[C@@]32C)C1` (stereo partly specified) [WITHANGULATIN B], the EC50 in [2] stood at 0.2 µg/mL (≈ 0.386 µM); in experiment [4], 0.4 µg/mL (≈ 0.771 µM); in [5] it was 1.3 µg/mL (≈ 2.51 µM); in experiment [3], 0.2 µg/mL (≈ 0.386 µM).
`CO[C@H]1C[C@@](O)([C@@](C)(O)C2CC(C)=C(C)C(=O)O2)[C@@]2(C)CC[C@H]3[C@@H](C[C@H]4O[C@]45[C@@H](O)CCC(=O)[C@]35C)[C@]12O` (stereo partly specified) [WITHANGULATIN C]: the EC50 in [2] is 6.5 µg/mL (≈ 12.2 µM); in [4], 11.4 µg/mL (≈ 21.3 µM); in experiment [3] it was 13.9 µg/mL (≈ 26 µM).
For `CO[C@H]1CC(=O)[C@]2(C)[C@H]3CC[C@]4(C)[C@](O)([C@@](C)(O)C5CC(C)=C(C)C(=O)O5)[C@@H](O)C[C@@]4(O)[C@@H]3C[C@H]3O[C@]32C1` (stereo partly specified) [WITHANGULATIN H], in that order: 3.7 µg/mL (≈ 6.92 µM), 9.2 µg/mL (≈ 17.2 µM) and 9.6 µg/mL (≈ 18 µM).
As to `C[C@@]12C[C@H]3OC(=O)[C@@H]1CO[C@]14O[C@]5([C@H]2C1=O)[C@@](O)(CC[C@H]1[C@H]4C[C@H]2O[C@]24CC=CC(=O)[C@]14C)C(=O)O[C@@]35C` [PHYSALIN F], the EC50 in experiment [6] was 1.3 µg/mL (≈ 2.47 µM); in [7], 1.1 µg/mL (≈ 2.09 µM); in experiment [8], 1.9 µg/mL (≈ 3.61 µM); in experiment [9], 0.9 µg/mL (≈ 1.71 µM); in experiment [3], 1 µg/mL (≈ 1.9 µM); in [10], 0.3 µg/mL (≈ 0.57 µM). In addition, the EC50 amounted to 1.1 µg/mL (≈ 2.09 µM) in experiment [1] and 1 µg/mL (≈ 1.9 µM) in [11].
On to `C[C@]12C(=O)C=CCC1=CC[C@@H]1[C@@H]2CC[C@]2(O)C(=O)O[C@@]3(C)[C@H]4C[C@]5(C)[C@@H](CO[C@@]16O[C@@]32[C@H]5C6=O)C(=O)O4` [PHYSALIN B], for which the EC50 in [6] is 5.9 µg/mL (≈ 11.6 µM); in experiment [7], 0.9 µg/mL (≈ 1.76 µM); in experiment [8], 1.3 µg/mL (≈ 2.55 µM); in experiment [9] it was 3 µg/mL (≈ 5.88 µM); in experiment [3] it was 5.3 µg/mL (≈ 10.4 µM); in experiment [10] it was 2.6 µg/mL (≈ 5.09 µM). Besides, the EC50 in experiment [1] amounted to 1.8 µg/mL (≈ 3.53 µM); in experiment [11], 1.5 µg/mL (≈ 2.94 µM).
`CO[C@@H]1CC(=O)[C@]2(C)[C@H]3CC[C@@]4(O)C(=O)O[C@@]5(C)[C@H]6C[C@@]7(C)C8C(=O)[C@@](OC[C@H]7C(=O)O6)(O[C@]845)[C@@H]3C[C@H]3O[C@]32C1` [PHYSALIN U]: the EC50 was found to be 16.3 µg/mL (≈ 29.2 µM) in [6]; 18.1 µg/mL (≈ 32.4 µM) in experiment [7]; 20 µg/mL (≈ 35.8 µM) in experiment [8]; 11.9 µg/mL (≈ 21.3 µM) in experiment [9]; 15.9 µg/mL (≈ 28.5 µM) in [3]; 8.2 µg/mL (≈ 14.7 µM) in experiment [10]. Besides, the EC50 is 13.4 µg/mL (≈ 24 µM) in experiment [1] and 11.1 µg/mL (≈ 19.9 µM) in experiment [11].
For `C[C@@]12C[C@H]3OC(=O)[C@@H]1CO[C@@]14O[C@]5([C@H]2C1=O)[C@@](O)(CC[C@H]1[C@H]4C[C@@H](O)[C@@]2(O)CC=CC(=O)[C@]12C)C(=O)O[C@@]35C` [PHYSALIN D], the EC50 in [6] is 1.6 µg/mL (≈ 2.94 µM); in experiment [7], 1.6 µg/mL (≈ 2.94 µM); in experiment [8], 7 µg/mL (≈ 12.9 µM); in experiment [9] it was 1.2 µg/mL (≈ 2.2 µM); in experiment [3], 1.3 µg/mL (≈ 2.39 µM); in experiment [10] it was 0.4 µg/mL (≈ 0.735 µM). Further, the EC50 was determined as 1.4 µg/mL (≈ 2.57 µM) in [1] and 1.2 µg/mL (≈ 2.2 µM) in [11].
